Experimental data published in ChEMBL document CHEMBL5365533, “DNA major versus minor groove occupancy of monomeric and dimeric crystal violet derivatives. Toward structural correlations” (Bioorg Med Chem, 2023).
The source made the active and inactive calls. No cut-off for these calls is given here.

How the values were obtained:
Calf thymus DNA [1] = test: Binding affinity to calf thymus DNA in Tris-HCl buffer at pH 7.0 assessed as minimal change in viscosity at 2 to 26 uM incubated for 30 mins by Ostwald viscometer analysis; assay type: nucleic-acid assay; conditions: Bos taurus, dose 2-26 µM
Outline: (§1)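 Ostwald viscometer at 23.0 ± 1 °C. CT DNA held at 300 μM/bp in 10 mM Tris-HCl pH 7.0 with ligand or ethidium at 0–26 μM, incubated 30 min before timing flow. (η/η0)^1/3 plotted against [ligand]/[DNA]; three replicates, SD shown.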

AT rich DNA = test: Displacement of Ethidium bromide from AT3 (5'-ATATAT-3') hairpin DNA (unknown origin)/EtBr complex assessed as binding constant by crystal violet staining based analysis; assay type: nucleic-acid assay
[2] = Displacement of Ethidium bromide from STAT6 (5'-TCCTAG-3') hairpin DNA (unknown origin)/EtBr complex assessed as binding constant by crystal violet staining based analysis
[3] = Displacement of Ethidium bromide from cMyc (5'-CACGTG-3') hairpin DNA (unknown origin)/EtBr complex assessed as binding constant by crystal violet staining based analysis
Calf thymus DNA [4] = test: Binding affinity to calf thymus DNA assessed as change in melting temperature by UV thermal denaturation assay; assay type: nucleic-acid assay; conditions: Bos taurus
Outline: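 CT DNA in 10 mM Tris-HCl pH 7.0 at a DNA:ligand ratio of 30:1, in 1 cm quartz cuvettes. Absorbance read every 2 °C from 25 to 95 °C, heating at 1 °C/min. Tm taken from first-derivative plots.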

[5] = Binding affinity to DDD hairpin DNA (unknown origin) assessed as binding constant at 100 uM by ITC analysis
Outline: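 Isothermal titration calorimetry of DDD hairpin (10 μM in cell) titrated with ligand (100 μM in syringe), 10 mM Tris-HCl pH 7.0, 30 °C; 25 injections of 10 μL. Heats of dilution subtracted; single-site binding model fitted; K averaged from triplicate experiments.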

Calf thymus DNA [6] = test: Binding affinity to calf thymus DNA assessed as hypochromic shift by UV spectroscopic analysis; assay type: nucleic-acid assay; conditions: Bos taurus
Outline: (§2)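 UV titration in 10 mM Tris-HCl pH 7.0 with ligand fixed at 5.0 μM and CT DNA:ligand ratios of 0:1, 1:1, 2:1, 5:1, 10:1 and 30:1.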

Calf thymus DNA [7] = test: Binding affinity to calf thymus DNA assessed as bathochromic shift by UV spectroscopic analysis; assay type: nucleic-acid assay; conditions: Bos taurus; outline: as §2
Calf thymus DNA [8] = test: Binding affinity to calf thymus DNA in Tris-HCl buffer at pH 7.0 assessed as lengthening of DNA from intercalation of drug incubated for 30 mins by Ostwald viscometer analysis; assay type: nucleic-acid assay; conditions: Bos taurus; outline: as §1
Calf thymus DNA [9] = test: Binding affinity to calf thymus DNA in Tris-HCl buffer at pH 7.0 assessed as rigidification of DNA from intercalation of drug incubated for 30 mins by Ostwald viscometer analysis; assay type: nucleic-acid assay; conditions: Bos taurus; outline: as §1
DNA [10] = test: Displacement of Ethidium bromide from A5T5 (5'-GGGAAAAATTTTTCCCCC-3') DNA (unknown origin)/EtBr complex assessed as decrease in initial absorbance of DNA by crystal violet staining based analysis; assay type: nucleic-acid assay
DNA [11] = test: Displacement of Ethidium bromide from (AT)5 (5'-GGGATATA-TATATCCC-3') DNA (unknown origin)/EtBr complex assessed as decrease in initial absorbance of DNA by crystal violet staining based analysis; assay type: nucleic-acid assay
[12] = Displacement of Ethidium bromide from G5C5 (5'-AAAGGGGG-CCCCCTTT-3') DNA (unknown origin)/EtBr complex assessed as decrease in initial absorbance of DNA by crystal violet staining based analysis
[13] = Displacement of Ethidium bromide from NFAT1 (5-GAAAAA-3') hairpin DNA (unknown origin)/EtBr complex assessed as binding constant by crystal violet staining based analysis
[14] = Binding affinity to DDD hairpin DNA (unknown origin) in Tris-HCl buffer at pH 5.0 assessed as negative induced CD bands formation at 310nm at 1 mM incubated for 5 mins by CD spectra analysis
Outline: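 Ligand (1 mM stock) added in small aliquots to DDD hairpin (8.8 μM) in 10 mM Tris-HCl pH 5.0; mixed by inversion and incubated 5 min at 20 °C. CD recorded 215–350 nm in 0.5 nm steps as the average of three scans.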

Calf thymus DNA [15] = test: Binding affinity to calf thymus DNA in Tris-HCl buffer at pH 7.0 assessed as differential groove occupancy at 100 uM by ITC analysis; assay type: nucleic-acid assay; conditions: Bos taurus
Outline: (§3)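 ITC of CT DNA (100 μM/bp in cell) titrated with ligand (100 μM in syringe), 10 mM Tris-HCl pH 7.0; 25 injections of 10 μL at 30 °C, or for one ligand 50 injections of 5 μL at 27 °C. Buffer-into-DNA heats subtracted; single-site model gives K, N, ΔH and ΔS.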

Calf thymus DNA [16] = test: Binding affinity to calf thymus DNA in Tris-HCl buffer at pH 7.0 assessed as change in enthalpy at 100 uM by isothermal titration […] analysis; assay type: nucleic-acid assay; conditions: Bos taurus; outline: as §3
Calf thymus DNA [17] = test: Binding affinity to calf thymus DNA in Tris-HCl buffer at pH 7.0 assessed as change in entropy at 100 uM by isothermal titration […] analysis; assay type: nucleic-acid assay; conditions: Bos taurus; outline: as §3
Calf thymus DNA [18] = test: Ratio of Kapp for displacement of ethidium bromide from calf thymus DNA/EtBr complex to Kapp for displacement of ethidium bromide from calf thymus DNA/EtBr in presence of methyl green; assay type: nucleic-acid assay; conditions: Bos taurus
Outline: (§4)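 Fluorescence titration of CT DNA (1.0 μM/bp) plus ethidium (0.5 μM), with or without netropsin or methyl green (0.5 μM each), against increasing ligand in 10 mM Tris-HCl pH 7.0. Excitation 520 nm, emission 590 nm, read after 3 min equilibration. C50 is the concentration giving 50% fluorescence loss; Kapp = 9.5×10^6 M⁻¹ × C_ethidium/C50.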

Calf thymus DNA [19] = test: Ratio of Kapp for displacement of ethidium bromide from calf thymus DNA/EtBr complex to Kapp for displacement of ethidium bromide from calf thymus DNA/EtBr in presence of netropsin; assay type: nucleic-acid assay; conditions: Bos taurus; outline: as §4
[20] = Binding affinity to DDD (5-CGAATT-3') hairpin DNA (unknown origin) assessed as binding constant by isothermal titration calorimetry

Activity (Calf thymus DNA [1]): Dose-Dependent Effect
K (AT rich DNA): 0.21 10^5/M
K [2]: 1.06 10^5/M
K [3]: 1.26e+06 M⁻¹
ΔTm (Calf thymus DNA [4]): 2.8 °C
K [5]: 14.6 10^5/M
Activity (Calf thymus DNA [6]): Active
Activity (Calf thymus DNA [7]): Active
Activity (Calf thymus DNA [8]): Active
Activity (Calf thymus DNA [9]): Active
C50 (DNA [10]): 1.86 µM
C50 (DNA [11]): 1.57 µM
C50 [12]: 2.05 µM
K [13]: 0.19 10^5/M
Activity [14]: Active
Activity (Calf thymus DNA [15]): Active
deltaH (Calf thymus DNA [16]): 29.7 kcal/mol
deltaS (Calf thymus DNA [17]): 0.122 kcal/mol
Ratio (Calf thymus DNA [18]): > 8
Ratio (Calf thymus DNA [19]): 1.3
K [20]: 14.6 10^5/M
SMILES: Cc1cc(N(C)C)cc(C)c1C(=C1C=CC(=[N+](C)C)C=C1)c1ccc(N(C)C)cc1
